Test results reported in ChEMBL document CHEMBL3734685, “2-Aminopyrimidines as dual adenosine A1/A2A antagonists” (Eur J Med Chem, 2015).
The source made the active and inactive calls. The calls are words filed in the database; no cut-off is given here.

Assays:
[1] = organism: Rattus norvegicus; assay: Selectivity index, ratio of Ki for adenosine A2A receptor in Sprague-Dawley rat striatal membranes to Ki for adenosine A1 receptor in Sprague-Dawley rat whole brain membranes
Outline: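 Ratio of two Ki values. A2A: rat striatal membranes (~10 mg tissue) in 50 mM Tris pH 7.7 with 10 mM MgCl2, 0.2 units adenosine deaminase, 50 nM CPA and 4 nM [3H]NECA. A1: whole-brain membranes with [3H]DPCPX 0.1 nM. Test compound 0–100 µM, 1 h incubation, filtration and scintillation counting. Non-specific binding with 100 µM CPA. Duplicate determinations.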

[2] = biological target: T1, Adenosine receptor A1 (Rattus norvegicus, UniProt P25099); assay: Displacement of [3H]DPCPX from adenosine A1 receptor in Sprague-Dawley rat whole brain membranes after 1 hr by scintillation counting analysis; set-up: species or system Membrane
T1 sequence (P25099 whole entry): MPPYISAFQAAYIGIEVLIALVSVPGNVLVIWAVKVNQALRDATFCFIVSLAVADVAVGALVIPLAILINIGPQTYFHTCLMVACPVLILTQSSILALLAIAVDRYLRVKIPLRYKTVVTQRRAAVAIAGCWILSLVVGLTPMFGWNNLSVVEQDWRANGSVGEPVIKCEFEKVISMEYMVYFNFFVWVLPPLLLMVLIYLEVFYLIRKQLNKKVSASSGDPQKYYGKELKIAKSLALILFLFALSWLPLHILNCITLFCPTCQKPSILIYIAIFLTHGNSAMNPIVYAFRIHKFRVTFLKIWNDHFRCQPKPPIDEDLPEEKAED
Outline: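 Male rat whole-brain homogenate in 50 mM Tris (pH 7.7), ~5 mg original tissue per incubation, with 0.1 units adenosine deaminase and 0.1 nM [3H]DPCPX. Incubated 1 h, filtered on GF/B, counted by scintillation. IC50 from one-site competition, converted to Ki by Cheng-Prusoff. Duplicates, mean ± SEM.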

[3] = biological target: Adenosine receptor A2a (Rattus norvegicus, UniProt P30543); assay: Displacement of [3H]NECA from adenosine A2A receptor in Sprague-Dawley rat striatal membranes after 1 hr by scintillation counting analysis; set-up: species or system Striatum, Membrane
[4] = Cytotoxicity against human HeLa cells assessed as cell viability at 1 uM after 24 hrs by MTT assay; format: cell-based; conditions: read-out: Activity
Outline: (§1)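 HeLa cells grown to confluence in DMEM with 10% FBS, penicillin/streptomycin and fungizone at 37 °C, 10% CO2. Seeded at 500 000 cells/well, then after 24 h switched to serum-free DMEM with test compound (DMSO stocks, filtered). Exposure lasted 24 h at 37 °C. Read-out was MTT 0.5%, 2 h in the dark, formazan dissolved in isopropanol, absorbance 560. Formic-acid lysis set 0% viability and untreated wells 100%. Triplicate, mean ± SD.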

[5] = Cytotoxicity against human HeLa cells assessed as cell viability at 10 uM after 24 hrs by MTT assay; format: cell-based; conditions: read-out: Activity; outline: as §1
[6] = test system: Rattus norvegicus; assay: Reduction in haloperiodol induced catalepsy time in Sprague-Dawley rat at 1 to 2 mg/kg, ip dosed 30 mins after halperiodol challenge measured 60 mins after halperiodol challenge
[7] = test system: Rattus norvegicus; assay: Reduction in haloperiodol induced catalepsy time in Sprague-Dawley rat at 0.1 to 2 mg/kg, ip dosed 30 mins after halperiodol challenge measured 60 mins after halperiodol challenge

Adenosine receptor A2a, sequence (P30543 whole entry): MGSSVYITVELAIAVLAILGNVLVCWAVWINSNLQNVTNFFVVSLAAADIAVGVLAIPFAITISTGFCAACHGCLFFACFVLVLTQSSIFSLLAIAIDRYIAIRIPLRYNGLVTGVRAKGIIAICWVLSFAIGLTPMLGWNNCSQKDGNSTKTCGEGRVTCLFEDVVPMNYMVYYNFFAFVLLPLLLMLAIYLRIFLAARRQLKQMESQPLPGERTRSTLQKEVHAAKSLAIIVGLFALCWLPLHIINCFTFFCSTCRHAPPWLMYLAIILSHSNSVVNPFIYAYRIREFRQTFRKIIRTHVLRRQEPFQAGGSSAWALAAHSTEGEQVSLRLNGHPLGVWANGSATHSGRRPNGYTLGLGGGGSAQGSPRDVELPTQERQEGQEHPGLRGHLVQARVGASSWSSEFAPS

Ratio Ki [1] | Ki [2] [nM] | Ki [3] [nM] | SMILES | viability at 24 h, 1 µM [4] [%] | viability at 24 h, 10 µM [5] [%] | Activity [6] | Activity [7]
3.1 | 129 | 399 | Cc1ccc(-c2cc(-c3cccc(Cl)c3)nc(N)n2)o1 |  |  |  | 
0.8 | 37.5 | 30.9 | CCN1CCN(C(=O)c2cccc(-c3cc(-c4ccc(C)o4)nc(N)n3)c2)CC1 | 65.7 | 60.1 |  | 
7.6 | 434 | 3320 | Cc1ccc(-c2cc(-c3ccc(Cl)cc3)nc(N)n2)o1 |  |  |  | 
0.1 | 136 | 16.3 | Cc1ccc(-c2cc(-c3cccc(C(=O)N4CCN(C)CC4)c3)nc(N)n2)o1 | 107 | 76.8 | Active | 
42 | 22.8 | 948 | Nc1nc(-c2ccccc2)cc(-c2cccc(Cl)c2)n1 |  |  |  | 
2.8 | 145 | 409 | COc1cccc(-c2cc(-c3ccc(C)o3)nc(N)n2)c1 |  |  |  | 
0.6 | 52.1 | 29.3 | Cc1ccc(-c2cc(-c3cccc(C(=O)N4CCOCC4)c3)nc(N)n2)o1 | 98.6 | 81.7 |  | 
1.6 | 36.8 | 58.2 | Cc1ccc(-c2cc(-c3cccc(C(=O)N4CCCC4)c3)nc(N)n2)o1 | 101 | 67.9 |  | 
0.7 | 9.54 | 6.34 | Cc1ccc(-c2cc(-c3cccc(C(=O)N4CCCCC4)c3)nc(N)n2)o1 | 64.3 | 61.6 |  | Active
6.3 | 39.1 | 245 | Nc1nc(-c2cccc(Cl)c2)cc(-c2ccco2)n1 |  |  |  | 
1.6 | 158 | 257 | Nc1nc(-c2ccc(F)cc2)cc(-c2ccco2)n1 |  |  |  | 
4.3 | 650 | 2780 | COc1ccc(-c2cc(-c3ccc(C)o3)nc(N)n2)cc1OC |  |  |  | 
4.1 | 61.4 | 249 | COc1cccc(-c2cc(-c3ccco3)nc(N)n2)c1 |  |  |  | 
